Screening results deposited in PubChem BioAssay by several laboratories.
L major viab: inhibitors of Leishmania major promastigote growth; actives 9% (n = 200,000); Leishmania major promastigotes, resazurin fluorescence viability; inhibition, % at 10 µM; AID 1063; in the data active = inhibition above about 50%;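 note: promastigotes grown with compound for 44 hours at 28 °C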
PolyA inhibitor: blocks polyadenylation in yeast reporter cells | S. cerevisiae SKY197-pL101 polyadenylation reporter, beta-gal luminescence; efflux-impaired pdr1/pdr3 knockout yeast; score 100 = 6 SD above DMSO | activity score, % at 12 µM | actives 0.02% (n = 300,000) | AID 1875;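 active = lowest replicate activity score at least 50, where 100 means six control SD above control mean; inconclusive = lowest score under 50 but half or more replicates reach 50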;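 note: yeast exposed to compound for 9 h at 30 °C; higher score means more reporter readthrough which indicates perturbed polyadenylation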
T cruzi repl: T. cruzi replication inhibition; actives 1.4% (n = 300,000); AID 1885; inhibition, % (test concentration not listed); T. cruzi beta-gal in NIH3T3, luminescence, 90 h;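 active = mean inhibition across valid replicates above about 55%, limit read from the data; inconclusive = mean below that limit but half or more replicates reach it; inactive = mean below it, under half of replicates reach it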;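 note: signal also drops with host cell toxicity which is not excluded here; 0% = plate median of DMSO wells and 100% = zero luminescence signal; higher percent means less beta-gal luminescence so fewer parasites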
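Material: NIH/3T3 host cells with β-galactosidase reporter T. cruzi; Input: 5,000 host fibroblasts per well; Medium: DMEM, 2% fetal bovine serum; Compound: 50 nL DMSO compound solution per well; Schedule: 3 h host attachment, then at least 90 h co-culture; Detection: luminescent β-galactosidase signal after 60 min lysis.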
Calb FLC: affects C. albicans growth with fluconazole; actives 0.57% (n = 300,000); growth inhibition, % (test concentration not listed); C. albicans CaCi-2 + fluconazole, Alamar Blue growth, 48 h;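 active = growth inhibition above about 58% in most replicates, limit read from the data, passing the limit was not always enough; inconclusive = exactly half the replicates above a set limit; inactive = most replicates below a set limit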;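 note: all wells also contain fluconazole at 8 µg/ml as a sub-toxic cotreatment; 0% = median of DMSO wells and 100% = median of geldanamycin control wells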
NALP3 yeast inh: inhibitors of NALP3 inflammasome in yeast | Yeast reconstituted NLRP3/ASC/caspase-1, beta-gal luminescence, 24 h | actives 0.39% (n = 330,000) | AID 2825 | inhibition, % at 10 µM;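 active = inhibition of 50% or more; inactive = inhibition below 50%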;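 note: plate controls were induced DMSO wells for no effect and uninduced yeast grown without galactose for full effect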
NALP1 inh: blocks the NALP1 inflammasome reconstituted in yeast. S. cerevisiae NALP1/ASC/caspase-1 growth, X-gal OD620, 72 h. actives 0.61% (n = 280,000). inhibition, % at 10 µM. AID 2071; in the data active = inhibition mostly above about 24%, no sharp cut-off; inactive = mostly below about 32%
Starred values were filed as active, the others as inactive. The full list was thinned out, with hits kept by preference.

CCN1C(=O)[C@H]2[C@@H](c3ccc(C)cc3)N3C(=O)N(c4ccc(C(F)(F)F)cc4)C(=O)[C@@]3(Cc3ccccc3)[C@H]2C1=O was read as PolyA inhibitor -18, T cruzi repl -4, Calb FLC -3, NALP3 yeast inh 14 and NALP1 inh -6.
`CC(C)C(C(=O)Nc1ccc(S(=O)(=O)N2CCOCC2)cc1)N1C(=O)c2ccccc2C1=O` (configuration not stated) gave L major viab -3, PolyA inhibitor -5, T cruzi repl -1, Calb FLC -21, NALP3 yeast inh 2 and NALP1 inh 43*.
O=C(Nc1ccc(Nc2ccccc2)cc1)c1ccc(Cl)cc1 was read as PolyA inhibitor -18, T cruzi repl 13, Calb FLC 26 and NALP3 yeast inh 23.
For COc1ccc(N=C2S/C(=C\c3ccc(C)o3)C(=O)N2CC(C)C)cc1 the results were L major viab 3, PolyA inhibitor 10, T cruzi repl 31, Calb FLC -6, NALP3 yeast inh 14 and NALP1 inh 40*.
COc1ccccc1NS(=O)(=O)c1cc(N/C(=N\S(=O)(=O)c2ccccc2)c2ccc(F)cc2)ccc1Cl was read as L major viab 99*, PolyA inhibitor 10, T cruzi repl 52, Calb FLC 6, NALP3 yeast inh 21 and NALP1 inh 19.
Screening O=C(COC(=O)Cn1nnc2ccccc21)NC1CCCC1 returned PolyA inhibitor -4, T cruzi repl -4, Calb FLC 2, NALP3 yeast inh 3 and NALP1 inh 12.
`CCOC(=O)CN(C)Cc1cn(C)nc1-c1ccc(Oc2ccccc2)cc1` gave PolyA inhibitor -2, T cruzi repl -10, Calb FLC -5 and NALP3 yeast inh 23.
For Cc1cccc(OCC(=O)Nc2ccccc2N2CCN(C)CC2)c1 the results were PolyA inhibitor -6, T cruzi repl 3, Calb FLC -8, NALP3 yeast inh 17 and NALP1 inh 14.
Screening CC(C)C(=O)O/N=C(\N)c1ccc(Oc2ccc(Cl)cc2)c([N+](=O)[O-])c1 returned PolyA inhibitor -5, T cruzi repl 5, Calb FLC 7 and NALP3 yeast inh 17.
`COC(=O)c1ccc(-n2c(C)cc(C(=O)COC(=O)CC3Sc4ccccc4NC3=O)c2C)cc1` (configuration not stated) gave L major viab 65*, PolyA inhibitor inconclusive, T cruzi repl -10, Calb FLC 7, NALP3 yeast inh 18 and NALP1 inh 35.
Screening CCOc1ccc(C2c3cc(OC)c(OC)cc3CC(=O)N2c2ccc(OC)cc2)cc1 (configuration not stated) returned L major viab 80*, PolyA inhibitor -4, T cruzi repl -6, Calb FLC -15, NALP3 yeast inh -2 and NALP1 inh -2.
Screening CC(=O)c1cc(C#N)c(N2CCCC2)nc1C returned L major viab 100*, PolyA inhibitor 2, T cruzi repl 11, Calb FLC 93*, NALP3 yeast inh 0 and NALP1 inh 7.
`O=C(Cn1c(=O)oc2ccccc21)NCCc1ccccc1Cl` gave L major viab -2, PolyA inhibitor 5, T cruzi repl -9, Calb FLC -4, NALP3 yeast inh 0 and NALP1 inh 42*.
`CNC(=O)c1c(NC(=O)C2=COCCO2)sc2c1CCCC2` gave PolyA inhibitor -12, T cruzi repl -10, Calb FLC -4, NALP3 yeast inh 30 and NALP1 inh 16.
Screening COc1ccc(CNC(=O)CC2(CC(=O)O)CCCCC2)cc1 returned PolyA inhibitor 14, T cruzi repl -5, Calb FLC 19, NALP3 yeast inh 16 and NALP1 inh 18.
N/N=C1\CCCc2nonc21 was read as L major viab -1, PolyA inhibitor -9, T cruzi repl -16, Calb FLC -11, NALP3 yeast inh 24 and NALP1 inh -6.
For COc1ccc(S(=O)(=O)N2CCN(C3CCN(Cc4ccccc4)CC3)CC2)cc1 the results were L major viab 94*, PolyA inhibitor -9, T cruzi repl 7, Calb FLC -29, NALP3 yeast inh 26 and NALP1 inh 4.
Screening CCN1CCN(c2ccc(S(=O)(=O)N3CCCCC3)cc2NC(=O)COc2ccc(F)cc2Cl)CC1 returned PolyA inhibitor -10, T cruzi repl 64*, Calb FLC -13, NALP3 yeast inh 12 and NALP1 inh 12.
For COc1ccc(NC(=O)NC(C)c2ccccc2)cc1 (configuration not stated) the results were Calb FLC 100*, NALP3 yeast inh -1 and NALP1 inh 3.
For Cc1ccc(NC(=O)c2cnn(-c3ccccc3)c2C)cc1 the results were PolyA inhibitor 5, T cruzi repl -3, Calb FLC -7, NALP3 yeast inh 28 and NALP1 inh 4.
OCCNc1nc(-c2ccccc2)nc2ccccc12 was read as L major viab 20, PolyA inhibitor -5, T cruzi repl -9, Calb FLC 17, NALP3 yeast inh -3 and NALP1 inh 14.
For CCOC(=O)c1ccc(NC(=S)N(CCCN2CCCCCC2)Cc2ccco2)cc1 the results were L major viab 100*, PolyA inhibitor 10, T cruzi repl 49, Calb FLC -4, NALP3 yeast inh 4 and NALP1 inh 42.
For C=CCNCCCCOc1ccc(OCC)cc1 the results were L major viab 100*, PolyA inhibitor 10, T cruzi repl 19, Calb FLC -12, NALP3 yeast inh -1 and NALP1 inh 0.
`CCOC(=O)C1(Cc2ccccc2)CCN(Cc2cnc(N3CCOCC3)s2)CC1` gave L major viab 5, PolyA inhibitor 5, T cruzi repl 59*, Calb FLC 4, NALP3 yeast inh 17 and NALP1 inh 3.
Screening CC[n+]1c(/C=C2/C=C(C)CC(C)(C)C2)sc2ccc(OC)cc21 returned L major viab 100*, PolyA inhibitor 4, T cruzi repl 37, Calb FLC 15, NALP3 yeast inh 15 and NALP1 inh 4.
Screening Cc1ccc(C(=O)CSC2=C(C#N)C(c3ccco3)C3=C(CC(C)(C)CC3=O)N2)cc1 (configuration not stated) returned L major viab 90*, PolyA inhibitor 4, T cruzi repl 20, Calb FLC 5, NALP3 yeast inh 17 and NALP1 inh 11.
COc1ccc(-c2cc(C(F)F)n3ncc(C(=O)N4CCSCC4)c3n2)cc1 was read as L major viab 48, PolyA inhibitor -5, T cruzi repl 2, Calb FLC 0, NALP3 yeast inh 7 and NALP1 inh 26.
CCOc1ccc(-c2cc(C(=O)NCCCn3ccnc3)c3ccccc3n2)cc1 was read as L major viab 28, PolyA inhibitor -8, T cruzi repl 1, Calb FLC 4, NALP3 yeast inh 23 and NALP1 inh -1.
`C=CCOc1c(Cl)cc(CNCCCN2CCOCC2)cc1OC` gave PolyA inhibitor -1, T cruzi repl 56*, Calb FLC -1, NALP3 yeast inh 21 and NALP1 inh 20.
